From ChEMBL document CHEMBL4359831, “Chemoproteomics of an Indole-Based Quinone Epoxide Identifies Druggable Vulnerabilities in Vancomycin-Resistant Staphylococcus aureus” (J Med Chem, 2019)
≈ marks a conversion by molar mass, not a printed value. Calls of active or inactive are those of the source. The rule behind the calls is not given here.

Columns and labels:
[1] = tested on: Staphylococcus aureus; test: Antibacterial activity against vancomycin-resistant Staphylococcus aureus 1002434 after 16 to 18 hrs by CLSI M07-A10 protocol based dilution method; format: functional
[2] = target: T1, Arsenate reductase (Staphylococcus aureus) (UniProt P0A006); test: Binding affinity to Staphylococcus aureus ATCC 29213 Arsenate reductase at 10 uM in presence of 9-(Pent-4-yn-1-yl)-1a,10a-dihydro-2H-oxireno[2',3':4,5]-benzo[1,2-a]carbazole-2,10(9H)-dione after 1 hr by biotin-azide fluorescence dependent LC-MS/MS-based ABPP assay
T1 sequence (whole entry): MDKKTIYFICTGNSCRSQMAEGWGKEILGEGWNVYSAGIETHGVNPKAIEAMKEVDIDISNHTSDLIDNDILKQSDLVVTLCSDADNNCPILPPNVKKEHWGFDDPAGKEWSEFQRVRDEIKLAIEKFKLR
Method in brief: (§1)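 Competitive LC–MS/MS ABPP on S. aureus soluble proteome. Pretreatment 1 h with DMSO, compound (10 μM), comparator (10 μM) or iodoacetamide (10 mM). Chase with alkyne probe (10 μM, 1 h), then Cu-catalysed click with biotin-azide and LC–MS/MS. Targets were proteins at ratio ≤0.1 versus DMSO in the compound and IAM groups and ~1 in the comparator group.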

[3] = tested on: Staphylococcus aureus; test: Antibacterial activity against vancomycin-resistant Staphylococcus aureus HIP11714 after 16 to 18 hrs by CLSI M07-A10 protocol based dilution method; format: functional
[4] = tested on: Erythrocyte; test: Toxicity in human erythrocytes assessed as induction of hemolysis at 100 ug/ml incubated under shaking condition for 1 hr by spectrophotometric method; format: cell-based
[5] = Selectivity index, ratio of CC50 for African green monkey Vero cells to MIC90 for Staphylococcus aureus ATCC 29213; format: toxicity; details: read-out: Selectivity Index
[6] = tested on: Staphylococcus aureus; test: Binding affinity to Staphylococcus aureus ATCC 29213 Catabolite control protein A at 10 uM in presence of 9-(Pent-4-yn-1-yl)-1a,10a-dihydro-2H-oxireno[2',3':4,5]-benzo[1,2-a]carbazole-2,10(9H)-dione after 1 hr by biotin-azide fluorescence dependent LC-MS/MS-based ABPP assay; method in brief: as §1
[7] = Chemical reactivity assessed as thiolated-adduct formation at 25 uM using 4-nitrobenzyl thiol after 1 hr by HPLC analysis; format: physicochemical
[8] = tested on: Staphylococcus aureus; test: Binding affinity to Staphylococcus aureus ATCC 29213 Heme peroxidase at 10 uM in presence of 9-(Pent-4-yn-1-yl)-1a,10a-dihydro-2H-oxireno[2',3':4,5]-benzo[1,2-a]carbazole-2,10(9H)-dione after 1 hr by biotin-azide fluorescence dependent LC-MS/MS-based ABPP assay; method in brief: as §1
[9] = target: T2, 2-dehydropantoate 2-reductase (Staphylococcus aureus) (UniProt A0A0J9X283); test: Binding affinity to Staphylococcus aureus ATCC 29213 2-dehydropantoate 2-reductase at 10 uM in presence of 9-(Pent-4-yn-1-yl)-1a,10a-dihydro-2H-oxireno[2',3':4,5]-benzo[1,2-a]carbazole-2,10(9H)-dione after 1 hr by biotin-azide fluorescence dependent LC-MS/MS-based ABPP assay; method in brief: as §1
T2 sequence (whole entry): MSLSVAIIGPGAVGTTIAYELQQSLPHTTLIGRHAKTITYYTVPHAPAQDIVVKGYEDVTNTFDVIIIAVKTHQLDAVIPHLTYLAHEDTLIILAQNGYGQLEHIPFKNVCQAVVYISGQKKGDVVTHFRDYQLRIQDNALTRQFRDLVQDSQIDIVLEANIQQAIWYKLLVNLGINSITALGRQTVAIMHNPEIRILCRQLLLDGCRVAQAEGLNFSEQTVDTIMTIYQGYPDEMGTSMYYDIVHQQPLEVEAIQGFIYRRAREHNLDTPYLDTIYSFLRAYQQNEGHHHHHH

[10] = tested on: Acinetobacter baumannii; test: Antibacterial activity against Acinetobacter baumannii BAA-1605 after 16 to 18 hrs by CLSI M07-A10 protocol based dilution method; format: functional
[11] = tested on: Staphylococcus aureus; test: Binding affinity to Staphylococcus aureus ATCC 29213 DNA polymerase III subunit beta at 10 uM in presence of 9-(Pent-4-yn-1-yl)-1a,10a-dihydro-2H-oxireno[2',3':4,5]-benzo[1,2-a]carbazole-2,10(9H)-dione after 1 hr by biotin-azide fluorescence dependent LC-MS/MS-based ABPP assay; method in brief: as §1
[12] = tested on: Staphylococcus aureus; test: Antibacterial activity against vancomycin-resistant Staphylococcus aureus HIP14300 after 16 to 18 hrs by CLSI M07-A10 protocol based dilution method; format: functional

Q: What does the source list for `CC(C)n1c2ccccc2c2ccc3c(c21)C(=O)C1OC1C3=O` (configuration not stated)?
A: MIC [1]: 0.5 µg/mL (≈ 1.64 µM); Activity [2]: Active; MIC [3]: 0.5 µg/mL (≈ 1.64 µM); Activity [4]: Non-Toxic; selectivity ratio [5]: > 200; Activity [6]: Active; Activity [7]: Active; Activity [8]: Active; Activity [9]: Active; MIC [10]: 64 µg/mL (≈ 210 µM); Activity [11]: Active; MIC [12]: 0.5 µg/mL (≈ 1.64 µM)
